Residues, ends and D or L forms follow the SMILES beside them. *: point of attachment. Cbz = O=C(OCc1ccccc1)*
Tests used:
Siah2 [1] = target: T1, Siah2 (Mus musculus, UniProt Q06986); test: In vivo auto-ubiquitination of Siah2 in 293T cells; assay type: cell-based; conditions: MEN 25 µM or MG132 40 µM, 6 h
T1 sequence (Q06986 1-325): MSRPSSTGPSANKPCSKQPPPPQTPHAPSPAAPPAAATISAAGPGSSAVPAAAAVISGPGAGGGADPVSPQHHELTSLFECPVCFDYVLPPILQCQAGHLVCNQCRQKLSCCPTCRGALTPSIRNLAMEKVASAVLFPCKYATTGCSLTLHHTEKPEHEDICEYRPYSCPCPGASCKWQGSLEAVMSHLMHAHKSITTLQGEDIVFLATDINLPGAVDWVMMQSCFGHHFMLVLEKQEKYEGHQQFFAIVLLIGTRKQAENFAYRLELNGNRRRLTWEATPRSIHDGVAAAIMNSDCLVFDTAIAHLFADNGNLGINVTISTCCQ
Summary of the method: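 293T cells (DMEM, 10% BS) were co-transfected with Flag-Siah2 with or without HA-ubiquitin and treated 24 h later. Cells were lysed in 2% SDS/TBS at 95°C for 10 min, diluted ninefold in 1% Triton X-100/2 mM EDTA, sonicated, precleared with protein G and clarified. Anti-Flag immunoprecipitation used 2 mg protein overnight at 4°C. After stringent washes, 8% SDS-PAGE was blotted with anti-HA and reprobed with anti-Flag.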

Siah1 = target: T2, Siah1 (Mus musculus, UniProt P61092); test: Siah1 ubiquitin ligase activity; assay type: biochemical
T2 sequence (P61092 1-282): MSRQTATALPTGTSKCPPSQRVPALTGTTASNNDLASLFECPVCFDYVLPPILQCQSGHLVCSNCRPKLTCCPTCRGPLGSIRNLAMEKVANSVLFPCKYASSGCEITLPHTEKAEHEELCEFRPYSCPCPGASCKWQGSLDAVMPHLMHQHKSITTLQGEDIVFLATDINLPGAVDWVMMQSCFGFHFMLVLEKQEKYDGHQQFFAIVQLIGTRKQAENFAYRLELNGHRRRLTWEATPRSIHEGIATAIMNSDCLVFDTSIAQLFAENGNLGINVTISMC

GST-RNF5 [2] = target: T3, GST-RNF5 (Homo sapiens, UniProt Q99942); test: Meso Scale electro-chemiluminescent RNF5 ubiquitination assay; assay type: biochemical
T3 sequence (Q99942 whole entry): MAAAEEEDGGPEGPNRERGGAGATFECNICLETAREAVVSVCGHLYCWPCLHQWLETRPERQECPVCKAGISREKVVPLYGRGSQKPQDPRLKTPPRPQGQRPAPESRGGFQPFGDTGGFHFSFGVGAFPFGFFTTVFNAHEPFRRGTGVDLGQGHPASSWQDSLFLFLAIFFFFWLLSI
Summary of the method: (§1)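 Electrochemiluminescent format. GST-Siah2 or GST-RNF5 (5 pM final) is adsorbed onto glutathione-coated wells. Test compound is added in 100% DMSO. Reaction is started with a pre-charged ubiquitin-E1-E2 mix and runs 1 h at room temperature, then is stopped by Tris-buffered washes. SULFO-Tag antibody to ubiquitinated proteins is added and the signal is read. Library tested at 100 µM; hits confirmed by dose-response curves.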

UACC903 melanoma tumors = test: UACC903 melanoma xenograft in nude mice; assay type: in vivo, mouse
Summary of the method: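 UACC903 cells (1 × 10^6 in 100 µl PBS) are injected s.c. into the flank of 4-week-old male nude mice. From 1 week, test compound (2, 5 or 10 mg/kg; 0.1% DMSO final) is given i.p. twice weekly for 4 weeks, with tumors measured twice weekly. Harvested tumors: Z-fix, IHC for HIF-1α/pERK (HRP polymer, DAB, hematoxylin), TUNEL (peroxidase kit), and pERK/total ERK immunoblots.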

VEGF = VEGF secretion from SW1 melanoma cells; assay type: cell-based, mouse; conditions: 10 h, ELISA
HIF-1α [3] = test: HIF-1α protein level in SW1 melanoma cells; assay type: cell-based; conditions: SW1 mouse melanoma cells, hypoxia 1% O2, 5 h
SW1 melanoma cells = test: Semi-quantitative RT-PCR of HIF-1α and VEGF transcripts; assay type: cell-based, mouse
HIF-1α [4] = test: HIF-1α protein level in 293T cells; assay type: cell-based; conditions: hypoxia 1% O2, 5 h
GST-RNF5 [5] = target: T3, GST-RNF5; test: In vitro ubiquitination assay, Western blot with anti-ubiquitin; assay type: biochemical; conditions: 100 µM
Summary of the method: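 Bacterially expressed GST-RNF5 was purified on glutathione resin. The reaction buffer was 50 mM Tris-HCl pH 8.0, 5 mM MgCl2, 0.5 mM DTT and 2 mM NaF, with HA-ubiquitin (2 µg), 2 mM ATP, E1 (50 ng) and purified His-UbcH5b E2 (250 ng). Test compound was present at 100 µM, and reactions ran 45 min at 37°C.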

SPRY2 = test: Spry2 expression in 293T cells transfected with Myc-Spry2 and HA-Siah2; assay type: cell-based; conditions: 5 h
[6] = test system: Human Microvascular Endothelial Cells (HMVEC); test: HMVEC tube formation with conditioned medium of treated SW1 cells; assay type: cell-based; conditions: medium from SW1 cells treated 10 h under hypoxia; read after 16 h
GST-Siah2 [7] = target: T4, GST-Siah2 (Mus musculus, UniProt Q06986); test: In vitro ubiquitination assay, Western blot with anti-ubiquitin; assay type: biochemical
T4 sequence (Q06986 1-325): T1 sequence (Q06986 1-325)
Summary of the method: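 GST-Siah2 (with GST-RNF5 and GST-Siah2 RING mutant in parallel), bacterially expressed, glutathione-purified. Reactions on glutathione beads in 50 mM Tris-HCl pH 8.0, 5 mM MgCl2, 0.5 mM DTT, 2 mM NaF, with HA-ubiquitin (2 µg), 2 mM ATP, E1 (50 ng) and His-UbcH5b (250 ng), 45 min, 37°C, with shaking. Test compound at 100 µM or a concentration series. Read-out: 8% SDS-PAGE, anti-ubiquitin blot; anti-GST for input.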

GST-Siah2 [8] = target: T4, GST-Siah2; test: In vitro protein-binding assay of GST-Siah2 with PHYL or Spry2
Summary of the method: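 GST-Siah2 was affinity-purified onto glutathione-Sepharose 4B beads. Spry2 and PHYL were made by coupled in vitro transcription/translation in reticulocyte lysate with [35S]-methionine and mixed with the GST fusion on glutathione beads. Bound protein was resolved on 12% SDS-PAGE and detected by autoradiography.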

Siah2 [9] = target: T1, Siah2; test: Siah steady-state levels in transfected 293T cells; assay type: cell-based
Summary of the method: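 293T cells (DMEM, 10% BS) were transiently transfected with HA-Siah2 or Flag-Siah1a (1 µg) by calcium phosphate or Lipofectamine. They were treated 24 h later with test compound at several concentrations, with DMSO as control. Lysates were immunoblotted for the tag with β-actin as loading control, using fluorescent secondary antibodies and infrared scanning.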

GST-Siah2 [10] = target: T4, GST-Siah2; test: Meso Scale electro-chemiluminescent Siah2 self-ubiquitination assay; assay type: biochemical
Summary of the method: as §1

PHD3 = PHD3 level and half-life; assay type: cell-based, mouse
Summary of the method: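 Immortalized MEFs are kept in 10% FBS with 0.1 mM non-essential amino acids and 0.2 mM 2-mercaptoethanol. Cells get test compound (25 µM), with or without 5 mM N-acetyl L-cysteine. PHD3 is blotted after 1% O2, 5 h; Spry2 under normoxia; HIF-1α in nuclear extracts. β-actin/lamin A are loading controls. For half-life, cycloheximide (20 µg/ml) is added after 5 h hypoxia and cells are harvested over time.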

UACC903 melanoma cells = test: Spry2 and pERK levels in UACC903 melanoma cells; assay type: cell-based, human; conditions: 5 h
Summary of the method: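 UACC903 human melanoma cells are treated 5 h with a concentration series of test compound. Blots are probed overnight at 4°C and detected with fluorescent secondary antibodies. Total ERK or β-actin serves as loading control.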

**Q.** With `CC(C)C[C@@H](C=O)NC(=O)[C@H](CC(C)C)NC(=O)[C@H](CC(C)C)NC(=O)OCc1ccccc1` [MG132] (Cbz-Leu-Leu-Leu-aldehyde) as the compound, how does the “Siah2 ubiquitination in vivo” value (Siah2 [1]) read?
**A.** increased the ubiquitinated and unubiquitinated forms of Siah2

**Q.** What does the source list for `CC1=CC(=O)c2ccccc2C1=O` [compound 1, menadione]?
**A.** Siah1 ubiquitin ligase activity (Siah1): attenuated Siah1 ubiquitin ligase activity; IC50 (GST-RNF5 [2]): > 100 µM; pERK levels in tumors (UACC903 melanoma tumors; IHC and immunoblot of xenograft tumors): effectively reduced the levels of pERK; HIF-1α expression in tumors (UACC903 melanoma tumors; IHC of xenograft tumors): lower levels of HIF-1α expression; degree of apoptosis in tumors (TUNEL) (UACC903 melanoma tumors; xenograft tumors): found to be higher; level of VEGF secreted (VEGF): proportionally reduced; HIF-1α expression (HIF-1α [3]): effectively reduced the level of HIF-1α expression; level of HIF-1α transcripts (SW1 melanoma cells): did not alter the level of HIF-1α transcripts; transcription of VEGF (SW1 melanoma cells): inhibited the transcription of the HIF-1α target gene, VEGF; HIF-1α expression (HIF-1α [4]): reduced the expression of HIF-1α in a dose-dependent manner; RNF5 self-ubiquitination in vitro (GST-RNF5 [5]): did not reduce RNF5 self-ubiquitination activity; Siah2-dependent decrease in SPRY2 expression (SPRY2): attenuated Siah2-dependent decrease in SPRY2 expression; tube formation of HMVEC cells [6]: dose-dependent decrease in tube formation; Siah2 auto-ubiquitination in vitro (GST-Siah2 [7]; 100 µM, new lots of compounds, Western blot): strongest degree of Siah2 inhibition; Siah2 auto-ubiquitination in vitro, dose dependence (GST-Siah2 [7]; GST-Siah2 on glutathione beads, increasing concentrations): attenuated in a dose-dependent manner; association of Siah2 with PHYL or Spry2 (GST-Siah2 [8]): without affecting the association with PHYL or Spry2; steady-state levels of Siah2 / Siah1a (Siah2 [9]): increase the steady-state levels of Siah2; IC50 (GST-Siah2 [10]): 20 µM; stabilization of PHD3 or Spry2, effect on HIF-1α, in presence of ROS scavenger (PHD3; MEF cells, 25 µM with 5 mM N-acetyl cysteine): not affected; steady state levels of endogenous PHD3 (PHD3; MEF cells, hypoxia 1% O2, 5 h, increasing concentrations): corresponding increase in the steady state levels of endogenous PHD3; increase of PHD3 or Spry2 expression in Siah KO cells (PHD3; Siah2 KO and Siah2/Siah1a DKO MEF, 25 µM): attenuated in the Siah2 KO and completely abolished in the Siah2/1a DKO cells; ERK activity / phosphorylation (UACC903 melanoma cells): ERK activity was decreased; SPRY2 level (UACC903 melanoma cells): increase in SPRY2 level; Siah2 ubiquitination in vivo (Siah2 [1]): effectively inhibits Siah2 ubiquitination in vivo

— paper PMC2863310 (Pigment cell & melanoma research, 2009)
